Consider four molecules from ChEMBL document CHEMBL3739387, “Discovery and SAR of Novel and Selective Inhibitors of Urokinase Plasminogen Activator (uPA) with an Imidazo[1,2-a]pyridine Scaffold” (J Med Chem, 2015).

Molecules are shown by their SMILES. Activity calls are given as the source filed them. The calls are words filed in the database; no cut-off is given here. A value given as a limit tells only on which side of the number the result lay.

In assay [1] the target is T1, Urokinase-type plasminogen activator (Homo sapiens, UniProt P00749). Put plainly: Inhibition of human uPA using pyro-Glu-Gly-Arg-pNA as substrate assessed as para-nitroaniline release from substrate measured for 5 mins by spectrophotometric assay.
For assay [2], the target named is T2, Prothrombin (Homo sapiens, UniProt P00734). The experiment in a line: Inhibition of human plasma thrombin using pyroGlu-Pro-Arg-pNA-HCl as substrate measured for 5 mins by spectrophotometric assay. It is filed as cell-free. In short, it runs like this:
(§1)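 Thrombin from human plasma with pyroGlu-Pro-Arg-pNA (CS-21(66), Km 400 μM) at 415 μM in assay. 50 mM HEPES pH 8.2. pNA release at 405 nm over 5 min at 37 °C, in duplicate.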

Assay [3] addresses T3, Tissue-type plasminogen activator (Homo sapiens, UniProt P00750). The experiment in a line: Inhibition of recombinant human tPA using H-D-Ile-Pro-L-Arg-pNA-2HCl as substrate measured for 5 mins by spectrophotometric assay.
Target sequence in this assay (P00750 whole entry): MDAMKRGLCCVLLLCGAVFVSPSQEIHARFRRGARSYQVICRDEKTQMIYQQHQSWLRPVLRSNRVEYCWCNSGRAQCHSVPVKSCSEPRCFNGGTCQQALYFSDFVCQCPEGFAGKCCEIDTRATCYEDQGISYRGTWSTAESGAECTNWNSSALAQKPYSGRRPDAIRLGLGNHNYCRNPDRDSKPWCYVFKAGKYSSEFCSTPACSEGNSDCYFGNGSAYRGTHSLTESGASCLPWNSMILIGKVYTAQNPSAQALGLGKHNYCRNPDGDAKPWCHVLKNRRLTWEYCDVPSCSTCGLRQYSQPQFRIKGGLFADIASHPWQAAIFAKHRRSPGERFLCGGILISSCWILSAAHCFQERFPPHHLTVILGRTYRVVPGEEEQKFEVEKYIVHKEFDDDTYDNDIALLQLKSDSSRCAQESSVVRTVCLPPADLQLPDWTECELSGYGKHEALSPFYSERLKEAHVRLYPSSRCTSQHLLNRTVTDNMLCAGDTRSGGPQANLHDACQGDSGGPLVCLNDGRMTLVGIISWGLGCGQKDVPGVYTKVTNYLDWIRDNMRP
The target of assay [4] is T4, Coagulation factor X (Homo sapiens, UniProt P00742). Put plainly: Inhibition of purified human factor 10a using Suc-Ile-Glu(gammaPip)-GlyArg-pNa-HCl as substrate measured for 5 mins by spectrophotometric assay. In short, it runs like this: (§2)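 Purified human factor Xa, substrate Suc-Ile-Glu(γPip)-Gly-Arg-pNA (CS-11(32)) at 411 μM in assay. HEPES pH 8.2. Read at 405 nm for 5 min at 37 °C, duplicate wells.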
T4 sequence (P00742 41-179 limits assumed): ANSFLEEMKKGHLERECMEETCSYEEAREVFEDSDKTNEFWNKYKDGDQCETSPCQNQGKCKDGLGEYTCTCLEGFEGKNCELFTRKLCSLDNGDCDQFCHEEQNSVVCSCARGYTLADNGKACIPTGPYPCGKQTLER
T4 sequence (P00742 235-488 limits assumed): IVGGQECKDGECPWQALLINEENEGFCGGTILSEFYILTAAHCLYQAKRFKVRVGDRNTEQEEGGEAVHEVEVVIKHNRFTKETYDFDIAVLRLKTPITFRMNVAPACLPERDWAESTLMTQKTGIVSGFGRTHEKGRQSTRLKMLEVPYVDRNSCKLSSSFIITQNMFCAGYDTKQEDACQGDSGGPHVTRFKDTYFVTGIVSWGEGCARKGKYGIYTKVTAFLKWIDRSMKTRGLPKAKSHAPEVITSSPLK

Assay [5] concerns the target T5, Plasminogen (Homo sapiens, UniProt P00747). Put plainly: Inhibition of human plasma plasmin using pyroGlu-Pro-Arg-pNA-HCl as substrate measured for 5 mins by spectrophotometric assay. In kind it is cell-free. The procedure, abridged: (§3)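 Plasmin purified from human plasma. Substrate pyroGlu-Pro-Arg-pNA (CS-21(66), Km 400 μM) at 400 μM in assay. HEPES pH 7.0, 37 °C, absorbance at 405 nm followed for 5 min, duplicates.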

Assay [6] deals with T6, Plasma kallikrein (Homo sapiens, UniProt P03952). Put plainly: Inhibition of human plasma kallikrein using D-Pro-Phe-Arg-pNA-2HCl as substrate measured for 5 mins by spectrophotometric assay. In kind it is cell-free. In short, it runs like this:
(§4)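 Human plasma kallikrein, chromogenic substrate CS-31(02) (Km 269 μM) at 269 μM in assay. 50 mM HEPES at pH 7.4. Absorbance at 405 nm over 5 min at 37 °C, duplicates.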

The nature of assay [7]: Inhibition of bovine pancreatic trypsin using Nalpha-benzoyl-D,L-Arg-pNA-HCl as substrate measured for 5 mins by spectrophotometric assay. On the set-up: species or system Bos taurus.
Assay [8] concerns the target T7, Coagulation factor VII (Homo sapiens) (UniProt P08709).
T7 sequence (whole entry): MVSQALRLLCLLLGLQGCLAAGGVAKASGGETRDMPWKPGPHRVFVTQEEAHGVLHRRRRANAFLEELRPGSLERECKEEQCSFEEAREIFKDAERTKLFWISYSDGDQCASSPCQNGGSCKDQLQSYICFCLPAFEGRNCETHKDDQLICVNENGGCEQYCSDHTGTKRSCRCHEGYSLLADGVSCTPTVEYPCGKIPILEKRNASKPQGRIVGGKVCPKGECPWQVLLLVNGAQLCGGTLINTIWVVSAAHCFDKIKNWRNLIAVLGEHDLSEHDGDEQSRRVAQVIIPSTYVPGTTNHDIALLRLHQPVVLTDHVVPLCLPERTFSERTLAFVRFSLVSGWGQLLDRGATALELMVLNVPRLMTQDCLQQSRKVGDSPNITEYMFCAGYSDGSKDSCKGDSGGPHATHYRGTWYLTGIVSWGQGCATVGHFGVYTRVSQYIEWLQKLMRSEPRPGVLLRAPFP
The experiment in a line: Inhibition of purified human factor 7a using MeSO2-Cha-Abu-Arg-pNA as substrate at 100 uM measured for 5 mins by spectrophotometric assay. In short, it runs like this:
(§5)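 Purified human plasma FVIIa with tissue factor (Innovin) present. MeSO2-Cha-Abu-Arg-pNA at 800 μM in assay. Buffer 50 mM HEPES pH 7.5, 100 mM NaCl, 5 mM CaCl2, 0.1% BSA.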

Assay [9] concerns the target T1, Urokinase-type plasminogen activator. Put plainly: Inhibition of human uPA.
Assay [10] has as its target T2, Prothrombin. Put plainly: Inhibition of human plasma thrombin using pyroGlu-Pro-Arg-pNA-HCl as substrate at 100 uM measured for 5 mins by spectrophotometric assay. In kind it is cell-free. The procedure, abridged: as §1
The target in assay [11] is T3, Tissue-type plasminogen activator. The experiment in a line: Inhibition of recombinant human tPA using H-D-Ile-Pro-L-Arg-pNA-2HCl as substrate at 100 uM measured for 5 mins by spectrophotometric assay.
Target sequence in this assay (P00750 36-562 limits assumed): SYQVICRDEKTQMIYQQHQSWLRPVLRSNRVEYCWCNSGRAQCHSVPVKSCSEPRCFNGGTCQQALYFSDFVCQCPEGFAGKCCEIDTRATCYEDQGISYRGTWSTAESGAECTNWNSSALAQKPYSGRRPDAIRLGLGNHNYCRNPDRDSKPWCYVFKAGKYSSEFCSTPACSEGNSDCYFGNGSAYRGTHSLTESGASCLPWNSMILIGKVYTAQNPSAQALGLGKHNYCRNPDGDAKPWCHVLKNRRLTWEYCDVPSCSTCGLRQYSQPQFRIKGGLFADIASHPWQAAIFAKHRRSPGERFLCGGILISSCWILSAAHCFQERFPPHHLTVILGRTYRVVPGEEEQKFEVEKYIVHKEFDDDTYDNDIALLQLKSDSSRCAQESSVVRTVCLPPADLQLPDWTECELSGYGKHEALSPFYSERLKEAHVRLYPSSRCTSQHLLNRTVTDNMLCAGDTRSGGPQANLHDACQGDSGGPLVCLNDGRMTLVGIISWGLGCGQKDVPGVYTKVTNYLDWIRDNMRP
Assay [12] has as its target T4, Coagulation factor X. Put plainly: Inhibition of purified human factor 10a using Suc-Ile-Glu(yPip)-GlyArg-pNa-HCl as substrate at 100 uM measured for 5 mins by spectrophotometric assay. The procedure, abridged:
as §2

The target of assay [13] is T5, Plasminogen. The experiment in a line: Inhibition of human plasma plasmin using pyroGlu-Pro-Arg-pNA-HCl as substrate at 100 uM measured for 5 mins by spectrophotometric assay. It is filed as cell-free. The procedure, abridged:
as §3

Assay [14] addresses T6, Plasma kallikrein. Put plainly: Inhibition of human plasma kallikrein using D-Pro-Phe-Arg-pNA-2HCl as substrate at 100 uM measured for 5 mins by spectrophotometric assay. It is filed as cell-free. In short, it runs like this:
as §4

A further assay is filed under the species Bos taurus. Put plainly: Inhibition of bovine pancreatic trypsin using Na-benzoyl-D,L-Arg-pNA-HCl as substrate at 100 uM measured for 5 mins by spectrophotometric assay.
Assay [15] is filed under the species Homo sapiens. Put plainly: Selectivity index, ratio of IC50 for human plasma thrombin to IC50 for human uPA.
Assay [16] is filed under the species Homo sapiens. Put plainly: Selectivity index, ratio of IC50 for recombinant human tPA to IC50 for human uPA.
The species named for assay [17] is Homo sapiens. The experiment in a line: Selectivity index, ratio of IC50 for purified human factor 10a to IC50 for human uPA.
Assay [18] is filed under the species Homo sapiens. The experiment in a line: Selectivity index, ratio of IC50 for human plasma plasmin to IC50 for human uPA.
For assay [19], the species on record is Homo sapiens. Put plainly: Selectivity index, ratio of IC50 for human plasma kallikrein to IC50 for human uPA.
The nature of assay [20]: Selectivity index, ratio of IC50 for bovine pancreatic trypsin to IC50 for human uPA.
For assay [21], the species on record is Homo sapiens. Put plainly: Selectivity index, ratio of IC50 for purified human factor 7a to IC50 for human uPA.
The next assay addresses T8, Coagulation factor VII (Homo sapiens, UniProt P08709).
T8 sequence (P08709 whole entry): T7 sequence (whole entry)
The experiment in a line: Inhibition of purified human factor 7a using MeSO2-Cha-Abu-Arg-pNA as substrate measured for 5 mins by spectrophotometric assay. The procedure, abridged: as §5

The target of assay [22] is T1, Urokinase-type plasminogen activator. Put plainly: Reversible inhibition of human uPA using pyro-Glu-Gly-Arg-pNA as substrate assessed as para-nitroaniline release from substrate measured for 5 mins by spectrophotometry based enzyme kinetics assay.
For assay [23] the target is unchanged. Put plainly: Tight binding inhibition of human uPA using pyro-Glu-Gly-Arg-pNA as substrate assessed as para-nitroaniline release from substrate measured for 5 mins by spectrophotometry based enzyme kinetics assay.
The target is the same in assay [24]. The experiment in a line: Slow dissociating inhibition of human uPA using pyro-Glu-Gly-Arg-pNA as substrate assessed as para-nitroaniline release from substrate measured for 5 mins by spectrophotometry based enzyme kinetics assay.

T5 sequence (P00747 97-580 limits assumed): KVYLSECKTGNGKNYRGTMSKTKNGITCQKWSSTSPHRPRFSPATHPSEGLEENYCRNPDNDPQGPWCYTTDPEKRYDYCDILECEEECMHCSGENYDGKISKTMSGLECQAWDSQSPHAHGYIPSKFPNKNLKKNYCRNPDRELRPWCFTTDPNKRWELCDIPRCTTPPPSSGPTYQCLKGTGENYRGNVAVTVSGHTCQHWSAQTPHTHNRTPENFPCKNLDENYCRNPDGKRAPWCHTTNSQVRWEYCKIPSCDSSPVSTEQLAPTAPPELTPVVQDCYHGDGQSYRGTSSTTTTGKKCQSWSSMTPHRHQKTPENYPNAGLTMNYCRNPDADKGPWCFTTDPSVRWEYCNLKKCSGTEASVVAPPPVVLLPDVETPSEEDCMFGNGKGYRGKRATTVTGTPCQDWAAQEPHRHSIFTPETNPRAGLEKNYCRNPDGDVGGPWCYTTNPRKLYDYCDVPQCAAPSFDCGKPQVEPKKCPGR
T5 sequence (P00747 581-810 limits assumed): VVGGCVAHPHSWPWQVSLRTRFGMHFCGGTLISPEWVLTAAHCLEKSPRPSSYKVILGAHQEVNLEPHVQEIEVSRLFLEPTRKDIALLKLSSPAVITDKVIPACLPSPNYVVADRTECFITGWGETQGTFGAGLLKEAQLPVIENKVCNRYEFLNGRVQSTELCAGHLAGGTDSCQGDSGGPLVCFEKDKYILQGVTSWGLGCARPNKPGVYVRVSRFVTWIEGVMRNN
T6 sequence (P03952 20-390 limits assumed): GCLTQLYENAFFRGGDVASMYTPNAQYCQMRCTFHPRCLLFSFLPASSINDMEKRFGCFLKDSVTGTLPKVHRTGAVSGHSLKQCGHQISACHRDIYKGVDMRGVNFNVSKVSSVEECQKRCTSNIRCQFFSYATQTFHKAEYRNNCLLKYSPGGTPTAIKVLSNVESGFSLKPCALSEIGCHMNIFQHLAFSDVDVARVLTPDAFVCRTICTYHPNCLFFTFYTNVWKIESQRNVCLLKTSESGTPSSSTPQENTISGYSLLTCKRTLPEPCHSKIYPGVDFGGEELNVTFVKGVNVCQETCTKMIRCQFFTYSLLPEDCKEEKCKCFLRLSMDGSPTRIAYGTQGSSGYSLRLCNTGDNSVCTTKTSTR
T6 sequence (P03952 391-638 limits assumed): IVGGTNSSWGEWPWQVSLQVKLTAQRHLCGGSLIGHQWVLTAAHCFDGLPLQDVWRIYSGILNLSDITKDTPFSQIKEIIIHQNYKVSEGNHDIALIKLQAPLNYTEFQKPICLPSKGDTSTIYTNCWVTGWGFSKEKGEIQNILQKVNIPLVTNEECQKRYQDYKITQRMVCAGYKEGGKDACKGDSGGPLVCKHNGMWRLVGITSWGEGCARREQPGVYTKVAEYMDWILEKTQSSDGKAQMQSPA

As to `N=C(N)c1ccc(/C=C2/N=C(c3ccccc3)OC2=O)cc1`, the IC50 (commonly the point on the concentration scale where inhibition reaches its midpoint) in [1] is 8.67 µM; at Prothrombin [2], 56.1 µM; in [3] it was 68.5 µM; on Coagulation factor X [4] it was 6.47 µM; on Plasminogen [5] it was 0.34 µM; against Plasma kallikrein [6], 1.34 µM. This molecule also displayed an IC50 in assay [7] of 3.18 µM. The inhibition (commonly the change of the read-out against control, counted positive when it falls) in assay [8] was found to be 0%.
As for `N=C(N)c1ccc(CNC(=O)[C@H](CO)NC(=O)[C@@H](CO)NS(=O)(=O)Cc2ccccc2)cc1`, in [9], the Ki – broadly, a measure of affinity in units of concentration, obtained from inhibition or displacement – came out at 0.02 µM.
Consider `CCCCNC(=O)c1ccn2c(NCc3ccc(NC(=N)N)cc3)cnc2c1`, for which the IC50 in [1] was 0.097 µM; against Prothrombin [2], > 100 µM; in assay [3], > 100 µM; at Coagulation factor X [4], > 100 µM; against Plasminogen [5], > 100 µM; at Plasma kallikrein [6], > 100 µM. The IC50 (in assay [7]; at Coagulation factor VII) was > 100 µM each time. In addition, the inhibition is 1.4% in [8]; 19.2% against Prothrombin [10]; 8% in [11]; 41.8% at Coagulation factor X [12]; 13.6% at Plasminogen [13]; 2.8% against Plasma kallikrein [14]. The inhibition in the assay filed under Bos taurus amounted to 42.7%. Besides, the Ratio IC50 (in the assay listed under Homo sapiens [15]; in the assay filed under Homo sapiens [16]; in the assay filed under Homo sapiens [17]; in the assay listed under Homo sapiens [18]; in the assay filed under Homo sapiens [19]; in assay [20]) was > 1000 each time. Moreover, in the assay filed under Homo sapiens [21], the Ratio IC50 is > 1000. Also, the inhibition result in assay [22], in assay [23] and in assay [24] was “Active” each time.
For the molecule `CCOC(=O)c1ccc(OC(=O)CCCCCNC(=N)N)cc1` [GABEXATE], the IC50 in assay [1] was 0.431 µM; at Prothrombin [2], 0.687 µM; in [3] it was 15.4 µM; against Coagulation factor X [4], 4.61 µM; on Plasminogen [5], 1.55 µM; at Plasma kallikrein [6], 1.35 µM. Besides, it took 7.12 µM to reach half-maximal inhibition in assay [7] (IC50).
